This is one part of a sample in which hits are shown more often than they occur.
UPR CHOP act: activators of apoptotic CHOP UPR arm, primary screen, cell-based, CHO-CHOP luciferase reporter, luminescence, uHTS; UPR activation; percent of tunicamycin response over DMSO baseline; activation, % at 10 µM; 330,000 tested, 0.34% active; AID 449763, 2010;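 active = at 10 µM dose, activation of 40% or more, normalized to positive control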;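 also: 100% = tunicamycin at 10 µg/mL and 0% = DMSO alone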
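Material: CHO-CHOP cells, stable luciferase reporter of PERK-eIF2a-CHOP signalling; quantity: 500 reporter cells seeded per well; buffer or medium: F12 medium containing 10% fetal bovine serum; compound: one dose, 10 µM in 0.5% DMSO; incubation: 6 h compound treatment, 37 °C; measured by: Steady-Glo luciferase luminescence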
iPSC survival up: enhancers of single-cell hiPSC survival, primary screen, ATPlite luminescence; survival enhancement, % at 20 µM; 100% = ROCK inhibitor wells, 0% = DMSO; 360,000 tested, 0.044% active; in the data active = survival enhancement above about 18%;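 also: cells exposed to compounds for 16 hours before the ATP read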
Cardio protect: cardioprotection against H2O2-induced cell death, primary screen, uHTS, H9c2 cells, ATPLite luminescence; H9c2 cardiomyocytes, H2O2 injury protection, 2 h; protection from H2O2 cell death, % at 20 µM; 360,000 tested, 0.63% active;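 active = compounds giving at least 50% protection of heart cells from peroxide-induced death in the single-dose screen, raw or plate-pattern-corrected value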;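 also: 0% = DMSO wells with peroxide and 100% = DMSO wells without peroxide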
CHOP inh: inhibitors of CHOP promoter induction, primary screen, cell-based, unfolded protein response, luciferase reporter | CHO-K1 CHOP-promoter luciferase, tunicamycin-induced, 15-18 h | inhibition, % at 10 µM | 220,000 tested, 3.8% active | AID 2732, 2010;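 active = compounds that reduced the stress-induced luciferase reporter signal by more than about 70% of percent inhibition, limit read from the data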;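 also: 0% = tunicamycin plus vehicle and 100% = wells without tunicamycin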
UPR XBP1 act: activators of adaptive XBP1 UPR arm, primary screen, cell-based, CHO-XBP1 luciferase reporter, luminescence, uHTS. activation, % at 20 µM. IRE1-XBP1 UPR activation; percent of tunicamycin response, DMSO as zero. 330,000 tested, 0.33% active;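 active = versus positive control, 20 µM dose yields 30% or more activation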;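 also: 100% = tunicamycin at 10 µg/mL and 0% = DMSO only wells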
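Assay system: CHO-XBP1 luciferase reporter cells; Schedule: 6 h treatment, 37 °C; Detection: glow luminescence from Steady-Glo reagent; Benchmarks: high control tunicamycin 10 µg/mL final, low control DMSO vehicle only.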
Active calls of the source: *; · = not tested or not shown.

SMILES	UPR CHOP act	iPSC survival up	Cardio protect	CHOP inh	UPR XBP1 act
Cc1ccc(-n2nc(C)c(Sc3ccccc3[N+](=O)[O-])c2N)cc1	1	1	-4	27	0
O=c1c(O)c(-c2ccc(O)c(O)c2)oc2cc(O)cc(O)c12	6	-4	95*	-10	-1
c1ccc2nc(-c3ccc(N4CCOCC4)cc3)ccc2c1	-9	-7	-12	90*	-7
Cc1cccc(-c2cnc(C(O)c3ccc(Cl)cc3C)[nH]2)c1 (stereo not given)	·	4	-13	·	·
CCOc1ccccc1N1CCN(C2=C(NS(=O)(=O)c3cccs3)C(=O)c3ccccc3C2=O)CC1	2	-3	10	71*	-3
O=C1NN=C(c2ccc(Br)cc2)CC1c1ccc(Cl)cc1 (stereo not given)	1	0	1	91*	0
O=C1NC(=O)c2c(Br)c(Br)c(Br)c(Br)c21	·	0	59*	·	·
Cc1ccc2cc(CN(Cc3ccc4c(c3)OCO4)Cc3nnnn3Cc3ccco3)c(=O)[nH]c2c1C	1	1	16	53	-1
CN(CCOCCOc1ccc2ccccc2c1)Cc1ccccc1	0	-2	-2	71*	5
COc1ccc(NC(=O)c2cc(-c3ccc(OC)c(OC)c3)nc3ccccc23)c(OC)c1	6	0	66*	·	4
CCN(CC)S(=O)(=O)c1cccc(C(=O)NCCc2ccccc2)c1	3	-4	2	·	2
COc1ccc(CCNC(=O)CCS(=O)(=O)c2cccc3nsnc23)cc1OC	-1	4	4	78*	-1
O=C(NNc1nc(N2CCOCC2)nc(N2CCOCC2)n1)c1ccccc1	·	2	1	·	·
COc1ccc(-c2oc3c(OC)c(OC)c(OC)c(O)c3c(=O)c2OC)cc1OC	0	-1	72*	-2	3
CCCCNC(=O)C1(C)CCN1Cc1cc(C)ccc1C (stereo not given)	·	7	3	·	·
C/C(=N/Nc1nc(C)cc(-c2ccccc2)n1)c1ccco1	6	-2	-1	-21	0
COc1cccc(-c2nnc3n2N=C(c2cc(OC)ccc2OC)CS3)c1	3	-1	10	48	8
COc1ccc(OC)c(CN2C(=O)c3ccccc3C2c2nnnn2-c2ccc3c(c2)OCCO3)c1 (stereo not given)	·	0	·	·	·
CCOC(=O)c1cnc2c(OC)cccc2c1N1CCN(c2ccccc2OC)CC1	3	-2	15	31	0
Cn1nc(C(C)(C)C)cc1C(=O)NCc1ccc(N2CCCC2=O)cc1	6	-2	-23	83*	-2
CCc1c(C)sc(NC(=O)c2cc(-c3cc(OC)ccc3OC)on2)c1C#N	4	2	-10	86*	18
O=C(/C(=N/N=C/c1ccc(O)c(O)c1O)c1ccccc1)c1ccccc1	0	-2	58*	72*	0
Cc1cccc(NC2(C(=O)O)CCCC2)c1	·	4	-2	·	·
COc1cc(-c2nnc(COc3ccc(Cl)cc3C)o2)cc(OC)c1OC	-4	-1	-12	72*	-3
COc1nc(N2CCOCC2)nc(C)c1[N+](=O)[O-]	2	1	2	21	0
SMILES	UPR CHOP act	iPSC survival up	Cardio protect	CHOP inh	UPR XBP1 act
Nn1cnc2cc3ccccc3cc2c1=O	0	0	6	·	0
CCCC(=O)Nc1nc2ccc(NC(=O)c3ccc(Br)o3)cc2s1	4	-2	73*	24	1
O=S(=O)(c1ccc(Cl)s1)N1CCN(CCc2ccccc2)CC1	1	0	-5	·	-6
COc1ccc2[nH]c(=O)c(CN(Cc3cccs3)S(=O)(=O)c3c(C)ccc4nsnc34)cc2c1	5	6	69*	-25	6
N#CC(C#N)=C1C=CC=CN1/C(=C\c1ccco1)C(=O)c1ccc(-c2ccccc2)cc1	·	0	-14	107*	·
COCCN1C[C@@H](CO)O[C@@H](n2cnc3c(NC4CCC4)ncnc32)C1	·	4	8	·	·
O=C(COc1cccc(OC(F)F)c1)Nc1ccc(SC(F)F)cc1	-1	3	-29	94*	6
CC(C)O/C(=N\S(=O)(=O)c1ccc(Cl)cc1)c1ccccc1	-2	-1	3	67	-1
CCCCCc1cc(=O)oc2c(C(CCN3CCCCC3)c3ccc4c(c3)OCO4)c(OC)cc(OC)c12 (stereo not given)	8	-5	-12	88*	3
COc1ccc(NC(=O)c2c(-c3c(Cl)cccc3Cl)noc2C)c(OC)c1	1	0	9	·	-1
Cc1ccc(NC(=O)Nc2ccnc(-c3cccnc3)n2)cc1	9	-2	78*	15	3
CCn1c(=S)[nH]c2c(=O)n(C)c(=O)n(C)c21	·	2	0	·	·
COc1ccc(CN(C)C[C@@H]2OCCCC[C@H](C)Oc3ccc(NC(=O)Nc4ccc(F)cc4)cc3C(=O)N([C@H](C)CO)C[C@H]2C)cc1	·	-4	6	·	·
CCOc1ccc(C(C)=O)cc1CSC(=N)N	0	-1	-7	2	-3
CCCCCCCCN1C(=O)[C@H](CC(=O)NCc2ccc(OC)c(OC)c2)C[C@@]2(C(=O)OCC)CCCC=C12	·	0	·	·	·
CCOC(=O)c1c(NC(=O)CC2Nc3ccccc3NC2=O)sc(C)c1C (stereo not given)	1	9	1	63	-1
O=c1cc(/C=C/c2ccccc2)oc2ccccc12	5	0	11	74*	5
Cc1ccccc1CS(=O)(=O)Cc1ccc(C(=O)NCCCN2CCCC2=O)o1	1	2	0	73*	1
OCC1(Cc2ccccc2)CCN(Cc2cnc(-c3ccc(Cl)cc3)nc2)CC1	1	0	-14	73*	0
COc1ccc(/C=N/NC(=O)CCCOc2ccc(Cl)cc2Cl)cc1	-1	5	-5	85*	0
O=C(Nc1nnc(-c2cccs2)o1)c1cccc(Oc2ccccc2)c1	4	0	53*	84*	1
Clc1ccc(OCc2nc(-c3ccncc3)no2)c(Cl)c1	2	-1	-1	83*	4
COc1ccc(/C=C2/SC(=S)N(n3c(C)ccc3C)C2=O)cc1	1	-2	-23	90*	-3
Cc1noc(C)c1CSc1nc2ccccc2s1	0	1	-11	-14	1
COc1ccc(SCC(O)Cn2c3ccccc3c3ccccc32)c(OC)c1 (stereo not given)	·	1	·	·	·
CCCC1CCC(c2nc(-c3cccnc3)no2)CC1 (stereo not given)	5	-1	3	89*	6
Cc1cccc(N=C2NC(=O)/C(=C3/C(=O)N(C)c4ccccc43)S2)c1C	4	1	14	88*	0
